The source made the active and inactive calls. The rule behind the calls is not given here. Bounds are passed on as bounds.

What is called inhibition is the drop in the measured response relative to a control, in per cent. One may read the IC50 as the concentration needed to halve the response being measured.

Assay [1] has as its target Macrophage migration inhibitory factor (Rattus norvegicus) (UniProt P30904). The assay can be described thus: Inhibition of recombinant rat MIF expressed in Escherichia coli BL21 (DE3) assessed as reduction in tautomerase activity at 30 uM using L-dopachrome carboxy-methyl ester as substrate by spectrophotometry relative to control. The method in brief: (§1)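 Purified recombinant rat MIF tautomerase assayed with purified L-dopachrome carboxy-methyl ester as substrate in pH 6.0 buffer; rate taken over the initial 30 s. Mean ± SD, n = 4.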
Target sequence in this assay (P30904 2-115 limits assumed): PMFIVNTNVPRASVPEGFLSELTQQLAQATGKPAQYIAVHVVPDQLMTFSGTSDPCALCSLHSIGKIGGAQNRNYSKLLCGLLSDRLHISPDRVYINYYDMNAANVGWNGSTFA

Assay [2] shares this target. The assay can be described thus: Inhibition of [3H]-BTZO-1 binding to recombinant rat C-terminal His-tagged MIF expressed in Escherichia coli BL21 (DE3) at 100 uM measured after 3 hrs by SPA relative to control.
Target sequence in this assay (P30904 whole entry, looked up): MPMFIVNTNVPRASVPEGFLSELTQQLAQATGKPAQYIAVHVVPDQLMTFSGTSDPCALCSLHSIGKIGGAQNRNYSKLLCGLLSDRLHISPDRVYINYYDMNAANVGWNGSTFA
Assay [3] deals with Macrophage migration inhibitory factor (Rattus norvegicus, UniProt P30904). Nature of the assay: Inhibition of recombinant rat MIF expressed in Escherichia coli BL21 (DE3) assessed as reduction in tautomerase activity using L-dopachrome carboxy-methyl ester as substrate by spectrophotometry. The gist of the method: as §1
Assay [4] concerns Antioxidant response element. The assay can be described thus: Induction of rat ARE activity expressed in rat H9c2 cells assessed as increase in ARE luciferase activity measured after 24 hrs by steady-glo luciferase Assay. In kind it is cell-based. The gist of the method:
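H9c2 cells transiently transfected with pGL3-ARE-Luc or pGL3-mARE-Luc, compound exposure 24 hr, luciferase read by Steady-Glo. MEC2.0 is the concentration giving a doubling of luciferase activity. Mean ± SD, n = 4.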

Assay [5] concerns the target Macrophage migration inhibitory factor (Rattus norvegicus) (UniProt P30904). The assay can be described thus: Inhibition of [3H]-BTZO-1 binding to recombinant rat C-terminal His-tagged MIF expressed in Escherichia coli BL21 (DE3) measured after 3 hrs by SPA.
Target sequence in this assay (P30904 whole entry, looked up): as above
Assay [6] has the same target. The assay can be described thus: Binding affinity to recombinant rat MIF expressed in Escherichia coli BL21 (DE3) by chromatography.
Target sequence in this assay (P30904 2-115 limits assumed): as the sequence (P30904 2-115 limits assumed) above
The subject of another assay is Cardiac muscle cell. The assay can be described thus: Cytoprotective activity against serum deprivation-induced neonatal Wistar rat cardiomyocyte death assessed as increase in cell viability measured after 4 days by WST-8 assay. In kind it is functional. The note with it: time 4 day. The method in brief: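 Primary neonatal rat cardiomyocytes were isolated by proteinase digestion, with preplating to remove adherent non-myocytes. Death was induced by serum deprivation at low density (3×10^5 cells/ml) for 4 days with compound present. Viability was read by WST-8. MEC1.5 is the concentration giving a 50% rise in viability. n = 3.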
A general note: Tetrazolium dyes change colour on reduction, which living cells bring about.

Assay [7] has as its system Antioxidant response element. Nature of the assay: Induction of ARE activity in serum-deprived neonatal Wistar rat cardiomyocytes assessed as increase in HO-1 expression up to 400 nM measured after 24 hrs by Western blot analysis. The note with it: Cardiomyocyte. In kind it is cell-based. The method in brief: (§2)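 Neonatal rat cardiomyocytes exposed to samples or vehicle in M-199 with 1% penicillin-streptomycin, no serum, for 24 hr. GST Ya and HO-1 mRNA measured by real-time qPCR (mean ± SD, n = 3); protein by western blot with β-actin as control.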
(In general: Immunoblotting shows a protein as a band on a membrane.)

The test system of assay [8] is Antioxidant response element. Nature of the assay: Induction of ARE activity in serum-deprived neonatal Wistar rat cardiomyocytes assessed as increase in HO-1 mRNA level up to 3 uM measured after 24 hrs by RT-qPCR analysis. The class given is cell-based. The note with it: Cardiomyocyte. The gist of the method:
as §2
On the technique in general: In qPCR the cycle at which signal appears reflects the starting amount.

Assay [9] concerns Rattus norvegicus. The assay can be described thus: Cardioprotective effect against ischemia reperfusion injury in Wistar rat myocardial infarction model assessed as area at risk at 10 mg/kg, ip administered 1 hr prior to LAD occlusion and 2 and 8 hr after reperfusion and measured after 24 hrs by Evans blue dye based assay (reference value: 46 +/- 3%). To be noted: time 25 hrs. In kind it is functional. The method in brief:
(§3)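 Anaesthetized rats; LAD coronary occlusion 25 min followed by 24 hr reperfusion. Compound 10 mg/kg i.p. given 1 hr before occlusion and 2 and 8 hr after reperfusion; vehicle controls, n = 13. Area at risk given as % of LV, infarct size as % of area at risk. Mean ± SEM.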

In assay [10] the test system is Antioxidant response element. The assay can be described thus: Induction of ARE activity in serum-deprived neonatal Wistar rat cardiomyocytes assessed as increase in GST Ya expression up to 400 nM measured after 24 hrs by Western blot analysis. In kind it is cell-based. The note with it: Cardiomyocyte. The method in brief:
as §2

Assay [11] relates to Rattus norvegicus. Nature of the assay: Cardioprotective effect against ischemia reperfusion injury in Wistar rat myocardial infarction model assessed as reduction in infarct size at 10 mg/kg, ip administered 1 hr prior to LAD occlusion and 2 and 8 hr after reperfusion and measured after 24 hrs by Evans blue dye based assay relative to control. In kind it is functional. Also on record: scale not given: the % may be the effect or the level left. The note with it: time 25 hrs. The method in brief: as §3

In assay [12] the test system is Antioxidant response element. Nature of the assay: Induction of ARE activity in serum-deprived neonatal Wistar rat cardiomyocytes assessed as increase in GST Ya mRNA level up to 3 uM measured after 24 hrs by RT-qPCR analysis. The class given is cell-based. To be noted: Cardiomyocyte. The method in brief: as §2
The target of assay [13] is Macrophage migration inhibitory factor (Rattus norvegicus) (UniProt P30904). The assay can be described thus: Binding affinity to MIF in Wistar rat isolated heart by chromatography. The class given is tissue-based.
Target sequence in this assay (P30904 2-115 limits assumed): as above
Assay [14] has as its system Antioxidant response element. The assay can be described thus: Induction of rat ARE activity expressed in MIF-stimulated rat H9c2 cells assessed as increase in ARE luciferase activity at 1 uM measured after 24 hrs by steady-glo luciferase Assay. In kind it is cell-based. The gist of the method: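 H9c2 cells transiently transfected with pGL3-ARE-Luc (rat GST Ya ARE) or mutant-ARE control plasmid, then treated with rMIF with or without 1 μM compound for 24 hr. Luciferase by Steady-Glo; mean ± SD, n = 4.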

The target in assay [15] is Macrophage migration inhibitory factor (Rattus norvegicus) (UniProt P30904). Nature of the assay: Induction of MIF-stimulated ARE activity in rat H9c2 cells assessed as increase in HO-1 expression at 3 uM incubated for 6 hrs by RT-qPCR analysis. The class given is cell-based.
Target sequence in this assay (P30904 2-115 limits assumed): as above
Assay [16] shares this target. The assay can be described thus: Induction of MIF-stimulated ARE activity in rat H9c2 cells assessed as increase in GST Ya expression at 3 uM incubated for 24 hrs by RT-qPCR analysis. The class given is cell-based.
Target sequence in this assay (P30904 2-115 limits assumed): as above
Assay [17] shares this target. Nature of the assay: Binding affinity to rat C-terminal His-tagged MIF expressed in Escherichia coli BL21 (DE3) by SPR analysis. The gist of the method: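 Sensor chip carrying immobilized BTZO-12; MIF (wild type or point mutants) passed over it and specific binding monitored by surface plasmon resonance.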
Target sequence in this assay (P30904 2-115 limits assumed): as above
Assay [18] has the same target. Nature of the assay: Binding affinity to MIF in Wistar rat isolated heart by SPR analysis. In kind it is tissue-based. The gist of the method: (§4)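 BTZO-12-type sensor chip probed with rat heart protein; bound protein recovered by microrecovery elution, then identified by silver staining and by western blot with anti-MIF antibody.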
For assay [19] the target is unchanged. Nature of the assay: Binding affinity to MIF in Wistar rat isolated heart by Western blot analysis. The class given is tissue-based. The gist of the method: as §4
Assay [20] shares this target. The assay can be described thus: Binding affinity to MIF in Wistar rat isolated heart by silver staining based assay. The class given is tissue-based. The gist of the method:
as §4

Sequence of Macrophage migration inhibitory factor (P30904 2-115 limits assumed): as above

For the compound `COC(=O)CC1CC(c2ccc(O)cc2)=NO1` (stereo not drawn), the inhibition was 30% in assay [1] and 12% in assay [2]. The IC50 in [3] worked out at 68 µM. Also, the MEC2 in [4] is greater than 30 µM.

On to `CCCCC/C=C/C=C1/C(=O)C=C[C@@H]1C/C=C\CCCC(=O)O`, for which the values for the IC50 in [5] and in [3] were 3.6 µM and 3.7 µM, respectively. Also, the MEC2 in assay [4] turned out to be 7.3 µM.

As to `Cc1cc(C)c2sc(-c3cccc(CCCOCCC(=O)O)n3)nc(=O)c2c1`, the outcome in [6] was inactive. Moreover, the MEC1.5 in the assay on Cardiac muscle cell is on record as greater than 1000 nM. Also, in [4], the MEC2 was greater than 10 µM.

In the case of `O=C(O)CCOCCCc1cccc(-c2nc(=O)c3cccnc3s2)n1`, the result in [6] was inactive. The MEC1.5 in the assay with Cardiac muscle cell was greater than 1000 nM. Also, the MEC2 in [4] was greater than 10 µM.

Regarding `O=C(O)CCc1cccc(-c2nc(=O)c3ccccc3s2)n1`, the result in assay [7], in assay [8], in assay [10] and in [12] was Active. Besides, the figures for the Activity (in the assay on Rattus norvegicus [9]; in the assay with Rattus norvegicus [11]; in assay [4]) were 48%, 45% and “Dose-Dependent Effect”, respectively. Besides, the inhibition in assay [1] worked out at 14%. For the same compound, the MEC1.5 with Cardiac muscle cell was determined as 39 nM. Also, the MEC2 in [4] came out at 2.3 µM.

For `O=C(O)CCOCCCc1cccc(-c2nc(=O)c3ccccc3s2)n1`, the outcome in assay [13] and in assay [6] was Active. Besides, the MEC1.5 in the assay with Cardiac muscle cell is given as 53 nM. Moreover, the MEC2 in [4] stood at 2.2 µM.

On to `Cc1cc(C)c2sc(-c3ccccn3)nc(=O)c2c1`, for which the MEC1.5 in the assay on Cardiac muscle cell is given as greater than 1000 nM. Besides, in assay [4], the MEC2 is greater than 10 µM.

Turning to `O=C(O)CCOCCCc1ccc(-c2nc(=O)c3ccccc3s2)nc1`, the result in [13] and in assay [6] was Active. In addition, the MEC1.5 in the assay on Cardiac muscle cell is recorded as 39 nM. Also, in assay [4], the MEC2 came out at 1.6 µM.

As for `O=c1nc(-c2ccccn2)sc2ncccc12`, in assay [1], the inhibition was determined as 5%. The MEC1.5 in the assay on Cardiac muscle cell is on record as greater than 1000 nM. In addition, the MEC2 in assay [4] was greater than 10 µM.

In the case of `Cc1cccc2c(=O)nc(-c3ccccn3)sc12`, the result in [14], in [7], in [15], in assay [10] and in assay [16] was inactive. Also, the inhibition in [1] stood at 6%. Further, the MEC1.5 with Cardiac muscle cell was greater than 1000 nM. Further, in assay [4], the MEC2 is greater than 10 µM.

Turning to `O=C(O)CCOCCCc1cccc(C2NC(=O)c3ccccc3S2)n1` (stereo not drawn), the result in [6] was inactive. For the same compound, the MEC1.5 in the assay with Cardiac muscle cell is recorded as greater than 1000 nM. Moreover, in assay [4], the MEC2 was greater than 10 µM.

In the case of `O=c1nc(-c2cccnc2)sc2ccccc12`, the inhibition in [1] worked out at 12%. The MEC1.5 in the assay with Cardiac muscle cell stood at 39 nM. Moreover, in [4], the MEC2 amounted to 0.8 µM.

In the case of `C[S@+]([O-])CCCCN=C=S`, the MEC2 in assay [4] was found to be 4.4 µM.

As to `Cc1cccc2c(=O)nc(-c3cccc(C(=O)NCCCCCCN)n3)sc12`, the outcome in assay [17] and in assay [18] was inactive. Besides, in assay [4], the MEC2 was greater than 10 µM.

With `NCCCCCCNC(=O)c1cccc(-c2nc(=O)c3ccccc3s2)n1`, the result in assay [17], in assay [19], in [18] and in assay [20] was Active. In addition, in [4], the MEC2 was 1.1 µM.

For the compound `O=C1NC(c2ccccn2)Sc2ccccc21` (stereo not drawn) [BTZO-4], the inhibition in assay [1] came out at 3%. Also, in the assay on Cardiac muscle cell, the MEC1.5 is greater than 1000 nM. Besides, the MEC2 in assay [4] is greater than 10 µM.

Turning to `CC(C)(C)c1cc(O)ccc1O` [E319], the IC50 in [5] is 1.1 µM; in assay [3], greater than 30 µM. Besides, the MEC2 in assay [4] turned out to be 5.7 µM.

On to `C[S@@+]([O-])CCCCN=C=S` [L-SULFORAPHANE], for which the half-maximal inhibitory concentration (IC50) in assay [5] is 25 µM; in [3], 4.4 µM.

Take `Cc1c(C)c2c(c(C)c1O)CCC(C)(C(=O)O)O2` (stereo not drawn) [TROLOX]: in the assay with Cardiac muscle cell, the MEC1.5 came to 160000 nM.

The values above are taken from ChEMBL document CHEMBL5715946 (Chem Biol, 2010).
